Molecules are shown by their SMILES.

One data set addresses T1, ACE (Oryctolagus cuniculus, UniProt P12822).
T1 sequence (P12822 34-1310): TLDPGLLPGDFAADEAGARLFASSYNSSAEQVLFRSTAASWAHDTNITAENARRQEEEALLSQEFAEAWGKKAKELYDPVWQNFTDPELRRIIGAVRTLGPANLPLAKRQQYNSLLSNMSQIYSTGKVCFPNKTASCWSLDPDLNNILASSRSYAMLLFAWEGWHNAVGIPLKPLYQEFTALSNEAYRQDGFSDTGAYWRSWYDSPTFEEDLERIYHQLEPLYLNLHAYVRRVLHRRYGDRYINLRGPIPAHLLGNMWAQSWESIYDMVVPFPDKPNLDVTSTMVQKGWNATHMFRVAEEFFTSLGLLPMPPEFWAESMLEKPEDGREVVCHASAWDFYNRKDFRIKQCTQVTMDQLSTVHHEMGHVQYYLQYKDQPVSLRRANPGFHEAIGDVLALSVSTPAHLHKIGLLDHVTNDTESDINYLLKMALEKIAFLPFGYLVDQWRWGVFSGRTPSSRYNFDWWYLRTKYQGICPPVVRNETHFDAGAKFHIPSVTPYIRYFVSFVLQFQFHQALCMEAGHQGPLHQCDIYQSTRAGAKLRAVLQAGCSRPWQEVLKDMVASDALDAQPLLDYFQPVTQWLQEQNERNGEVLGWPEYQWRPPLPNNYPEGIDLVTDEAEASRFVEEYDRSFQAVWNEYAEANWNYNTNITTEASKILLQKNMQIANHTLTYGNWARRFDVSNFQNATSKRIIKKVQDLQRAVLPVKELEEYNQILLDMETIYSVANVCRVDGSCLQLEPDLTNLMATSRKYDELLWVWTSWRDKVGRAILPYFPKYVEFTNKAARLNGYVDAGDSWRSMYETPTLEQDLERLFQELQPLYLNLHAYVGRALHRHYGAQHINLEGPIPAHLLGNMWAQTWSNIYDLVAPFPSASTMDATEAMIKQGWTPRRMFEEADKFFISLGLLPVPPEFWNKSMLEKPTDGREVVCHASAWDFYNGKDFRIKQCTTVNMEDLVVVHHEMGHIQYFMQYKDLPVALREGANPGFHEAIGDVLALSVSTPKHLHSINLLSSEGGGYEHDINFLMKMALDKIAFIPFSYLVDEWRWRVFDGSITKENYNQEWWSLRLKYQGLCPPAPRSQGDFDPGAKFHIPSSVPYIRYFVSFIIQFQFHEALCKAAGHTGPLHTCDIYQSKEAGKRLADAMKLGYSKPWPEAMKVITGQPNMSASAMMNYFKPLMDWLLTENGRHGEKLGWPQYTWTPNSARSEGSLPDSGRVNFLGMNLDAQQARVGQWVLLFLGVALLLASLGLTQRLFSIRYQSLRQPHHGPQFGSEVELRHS
In words: In vitro ACE inhibition assay. The class given is biochemical. As to conditions: IC50, ACE from rabbit lung acetone powder; substrate HHL.

Data set [1] can be described thus: Bioavailability study after oral administration in mice. The class given is in vivo. The procedure, abridged:
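Swiss Webster mice aged 20–25 weeks, in control and test groups (n=5), were dosed orally by dosing needle at 3 mg per 30 g body weight; a comparator group received 2 g/kg orally. Plasma was precipitated with 40% methanol and spun at 14,000 rpm for 10 min. The supernatant was run on RP-Amide HPLC (50 mmol/L NaH2PO4 pH 4.3 to 70% acetonitrile gradient, 0.7 mL/min) with electrochemical detection.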

The next data set deals with isolated rat hearts. In words: Vasodilator activity on isolated rat hearts. As to conditions: 10 μg test compound.
The nature of another data set: NO donor activity. The following applies: 100 μmol, phosphate buffer pH 7.4, 5 mM L-cysteine, 3 hours at 37°C. In outline:
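Test compound in DMSO (100 μmol) was added to 50 mM phosphate buffer pH 7.4 with 5 mM L-cysteine hydrochloride and held 3 h at 37°C. Griess reagent was then added, and absorbance at 550 nm was read after 20 min against a 5–50 μM sodium nitrite calibration curve. Release was expressed as mol nitrite detected per mol test compound ×100.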

The conditions of data set [2]: experimental rats; cited from earlier work.
Where [3] appears, read: mice, 3 mg per 30 g body weight.
Setting [4] is: isolated rat heart, BaCl2-induced reduction.

Regarding `CCCCN1C/C(=C\c2cc(OC)c(OC)c(OC)c2)C(=O)/C(=C/c2cc(OC)c(OC)c(OC)c2)C1` [Compound 4k, (3E,5E)-1-butyl-3,5-bis(3,4,5-trimethoxybenzylidene) piperidin-4-one], at ACE, the IC50 – broadly, the point on the concentration scale where inhibition reaches its midpoint – stood at 4.45 µM.
With `CCN1C/C(=C\c2cc(OC)c(OC)c(OC)c2)C(=O)/C(=C/c2cc(OC)c(OC)c(OC)c2)C1` [Compound 4i, (3E,5E)-1-ethyl-3,5-bis(3,4,5-trimethoxybenzylidene) piperidin-4-one], on ACE, 3.21 µM corresponded to half-maximal inhibition (IC50).
For the compound `CCN1C/C(=C\c2ccc([N+](=O)[O-])cc2)C(=O)/C(=C/c2ccc([N+](=O)[O-])cc2)C1` [Compound 4m, (3E,5E)-1-ethyl-3,5-bis(4-nitrobenzylidene)piperidin-4-one], the IC50 on ACE was determined as 95.1 µM.
`CCCN1C/C(=C\c2cc(OC)c(OC)c(OC)c2)C(=O)/C(=C/c2cc(OC)c(OC)c(OC)c2)C1` [Compound 4j, (3E,5E)-1-propyl-3,5-bis(3,4,5-trimethoxybenzylidene) piperidin-4-one] returned an IC50 against ACE of 1.23 µM. Besides, the in vivo bioavailability result in data set [1] (mice) was “better in vivo bioavailability compared with curcumin”. In addition, in data set [1] (setting [3]), the plasma concentration is 35 µM and the “time until first detected in plasma” value turned out to be 10 min.
As to `CCCCCN1C/C(=C\c2ccc(O)c(O)c2)C(=O)/C(=C/c2ccc(O)c(O)c2)C1` [Compound 4h, (3E,5E)-3,5-bis(3,4-dihydroxybenzylidene)-1-pentylpiperidin-4-one], half-maximal inhibition against ACE (IC50) was put at 48.6 µM.
For `COc1cc(/C=C/C(=O)CC(=O)/C=C/c2ccc(O)c(OC)c2)ccc1O` [curcumin], the heart rate entry with isolated rat hearts is listed as “did not result in any significant changes”. Besides, in the data set with isolated rat hearts (setting [4]), the cardiac output entry is reported as “did not result in any significant changes” and the stroke volume entry was “did not result in any significant changes”. Further, the “NO donor activity (percentage of NO2)” value in “NO donor activity” is given as “did not result in any significant changes”. The “time until first observed in the blood” value in data set [1] (curcumin 2 g/kg) is about 80 min. In addition, the oral bioavailability entry in data set [2] was “very poor”.
On ACE, `CCCCCN1C/C(=C\c2ccccc2)C(=O)/C(=C/c2ccccc2)C1` [Compound 4d, (3E,5E)-3,5-dibenzylidene-1-pentylpiperidin-4-one] returned an IC50 of 78.5 µM.
On the same count and under the same terms, the result for `CCCN1C/C(=C\c2ccc(O)c(O)c2)C(=O)/C(=C/c2ccc(O)c(O)c2)C1` [Compound 4f, (3E,5E)-3,5-bis(3,4-dihydroxybenzylidene)-1-propylpiperidin-4-one] reads 20.1 µM.
On the same count and under the same terms, the result for `CCCN1C/C(=C\c2ccc([N+](=O)[O-])cc2)C(=O)/C(=C/c2ccc([N+](=O)[O-])cc2)C1` [Compound 4n, (3E,5E)-3,5-bis(4-nitrobenzylidene)-1-propylpiperidin-4-one] reads 90.2 µM; that for `CCCCN1C/C(=C\c2ccc(O)c(O)c2)C(=O)/C(=C/c2ccc(O)c(O)c2)C1` [Compound 4g, (3E,5E)-1-butyl-3,5-bis(3,4-dihydroxybenzylidene) piperidin-4-one], 41.3 µM; that for `CCN1C/C(=C\c2ccccc2)C(=O)/C(=C/c2ccccc2)C1` [Compound 4a, (3E,5E)-3,5-dibenzylidene-1-ethylpiperidin-4-one], 50.9 µM.
On to `CCN1C/C(=C\c2ccc(O)c(O)c2)C(=O)/C(=C/c2ccc(O)c(O)c2)C1` [Compound 4e, (3E,5E)-3,5-bis(3,4-dihydroxybenzylidene)-1-ethylpiperidin-4-one], for which the IC50 at ACE was 32.2 µM.
For `CCCCN1C/C(=C\c2ccccc2)C(=O)/C(=C/c2ccccc2)C1` [Compound 4c, (3E,5E)-3,5-dibenzylidene-1-butylpiperidin-4-one], on ACE, inhibition was half-maximal at 64.4 µM (IC50).
Still for that read-out and setting: the result for `CCCCN1C/C(=C\c2ccc([N+](=O)[O-])cc2)C(=O)/C(=C/c2ccc([N+](=O)[O-])cc2)C1` [Compound 4o, (3E,5E)-1-butyl-3,5-bis(4-nitrobenzylidene)piperidin-4-one] reads 131 µM; that for `CCCCCN1C/C(=C\c2ccc([N+](=O)[O-])cc2)C(=O)/C(=C/c2ccc([N+](=O)[O-])cc2)C1` [Compound 4p, (3E,5E)-3,5-bis(4-nitrobenzylidene)-1-pentylpiperidin-4-one], 120 µM.
`CCCCCN1C/C(=C\c2cc(OC)c(OC)c(OC)c2)C(=O)/C(=C/c2cc(OC)c(OC)c(OC)c2)C1` [Compound 4l, (3E,5E)-1-pentyl-3,5-bis(3,4,5-trimethoxybenzylidene) piperidin-4-one] registered a 50% inhibitory concentration (IC50) against ACE of 6.65 µM. Besides, the “NO donor activity (percentage of NO2)” value in “NO donor activity” is “highest donor activity”.
`CCCN1C/C(=C\c2ccccc2)C(=O)/C(=C/c2ccccc2)C1` [Compound 4b, (3E,5E)-3,5-dibenzylidene-1-propylpiperidin-4-one]: on ACE, the IC50 stood at 51.1 µM.

The record behind these values is article PMC4708961 (Drug Design, Development and Therapy, 2016).
